Laboratory results published in publication PMC11408085 (Biochemistry, 2024).
Like-named read-outs stand apart in the source and are kept apart here.

Assays:
[1] = target: T1, IYD from Haliscomenobacter hydrossis (Haliscomenobacter hydrossis, UniProt F4KU78); assay: biochemical; format: binding
T1 sequence (F4KU78 1-222): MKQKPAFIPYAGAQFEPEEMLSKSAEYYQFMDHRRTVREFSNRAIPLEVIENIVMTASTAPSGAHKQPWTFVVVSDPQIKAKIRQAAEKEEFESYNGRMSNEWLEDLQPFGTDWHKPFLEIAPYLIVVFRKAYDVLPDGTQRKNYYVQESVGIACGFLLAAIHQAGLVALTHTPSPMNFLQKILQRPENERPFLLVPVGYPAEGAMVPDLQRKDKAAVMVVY

[2] = target: T1, IYD from Haliscomenobacter hydrossis; format: biochemical; settings: equimolar concentrations of substrate, anaerobic
[3] = target: T1, IYD from Haliscomenobacter hydrossis; settings: for fold increase in t1/2: O2N ligands, relative to IYD without ligand; for fold change in t1/2: relative to IYD without ligand (10 min); for protection of IYD against trypsin: fluorinated ligands, saturating concentration
[4] = target: T2, trypsin from bovine pancreas (Bos taurus, UniProt P00760); assay: Potential inhibition of trypsin by ligands of IYD; format: biochemical; settings: DL-BAPNA as substrate; for inhibition of trypsin: ligand at concentration saturating IYD
T2 sequence (P00760 24-246): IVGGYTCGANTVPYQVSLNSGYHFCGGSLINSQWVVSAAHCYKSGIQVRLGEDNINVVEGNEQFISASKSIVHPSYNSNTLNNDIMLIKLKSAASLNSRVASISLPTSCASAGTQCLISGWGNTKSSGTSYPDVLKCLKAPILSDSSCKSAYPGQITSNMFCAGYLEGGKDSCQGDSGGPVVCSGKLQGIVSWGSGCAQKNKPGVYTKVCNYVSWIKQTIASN
Method in brief: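 4-Nitroaniline formation read at 405 nm (ε = 9920 M⁻¹cm⁻¹) every 15 s for 5 min. Rate taken by linear regression over the first 2 min. Repeated independently twice.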

[5] = target: T3, E91K/K116E variant of IYD (Haliscomenobacter hydrossis, UniProt F4KU78, E91K/K116E); assay: Limited proteolysis of E91K/K116E variant of IYD by trypsin; settings: relative to absence of ligands
[6] = target: T3, E91K/K116E variant of IYD; assay: Affinity of ligands to E91K/K116E variant of IYD; format: binding
[7] = target: T1, IYD from Haliscomenobacter hydrossis; settings: deiodination; ref Kozyryev et al.[26]; cited from earlier work
[8] = target: T1, IYD from Haliscomenobacter hydrossis; settings: IYD with FMNox; ref Kozyryev et al.[26]; cited from earlier work
[9] = target: T3, E91K/K116E variant of IYD; assay: Catalytic dehalogenation by E91K/K116E variant of IYD; format: biochemical
[10] = target: T1, IYD from Haliscomenobacter hydrossis; assay: Catalytic deiodination; format: biochemical; settings: for kcat (s^−1) × 10^−2 / Km: deiodination, 100 mM potassium phosphate pH 7.4, 25 °C
[11] = target: T1, IYD from Haliscomenobacter hydrossis; assay: Redox titration of IYD in the presence of substrate analogues; settings: for two-electron potential of IYD: in presence of ligand, −200 mV in absence of ligands; for formation of FMNsq during reductive titration: saturating ligand, anaerobic, pH 7.4, 25 °C
Catalytic deiodination [12] = substrate: N[C@H](Cc1ccc(O)c(I)c1)C(=O)O; assay: Catalytic deiodination; format: biochemical, Haliscomenobacter hydrossis; settings: other: deiodination, 100 mM potassium phosphate pH 7.4, 25 °C
Catalytic deiodination [13] = substrate: O=C(O)[C@@H](O)Cc1ccc(O)c(I)c1; assay: Catalytic deiodination; format: biochemical, Haliscomenobacter hydrossis; settings: other: deiodination, 100 mM potassium phosphate pH 7.4, 25 °C
[14] = IYD with FMNox, 110 mM potassium phosphate pH 7.4, 25 °C

NCCc1ccc(O)c([N+](=O)[O-])c1 [O2N-tyramine]
weakening of binding relative to O2N-Tyr ([1]; IYD with FMNox): 70 fold
Kd [1, 14]: 280 ± 10 µM
ability to oxidize reduced IYD (FMNhq) [2]: capable of oxidizing FMNhq to regenerate the initial FMNox spectrum
fold increase in t1/2 [3]: 2.7

N[C@@H](Cc1ccc(O)c(I)c1)C(=O)O [I-Tyr, L-3-iodotyrosine, reference compound]
inhibition of trypsin [4]: not due to general inhibition of trypsin
protection of variant from trypsin [5]: over a twofold protection
Kd [6]: 85 ± 14 µM
Km [7]: 49 ± 10 µM
kcat (s^−1) × 10^−2 [7]: 60 ± 0.5 s^−1 × 10^−2
Kd [8]: 5.7 ± 0.4 µM
catalytic dehalogenation [9]: No catalytic dehalogenation could be detected
fold change in t1/2 [3]: 2.2

O=C(O)CCc1ccc(O)c(I)c1 [I-HPPA, 3-(4-hydroxy-3-iodophenyl)propanoic acid]
Kd [1]: > 4000 µM
decrease in affinity relative to I-Tyr ([1]; IYD with FMNox): at least 700 fold
kcat (s^−1) × 10^−2 [10]: <9.3 × 10^−3^e s^−1 × 10^−2
kcat as percentage of that for I-Tyr ([10]; set by detection limit of deiodinated product HPPA): ≤ 0.015%

O=C(O)[C@@H](O)Cc1ccc(O)c([N+](=O)[O-])c1 [O2N-HPLA, (S)-3-(4-hydroxy-3-nitrophenyl)lactic acid]
inhibition of trypsin catalysis ([4]; ligand at twice its Kd value): no more than 25%
Kd [1]: 180 ± 4 µM
ability to oxidize reduced IYD (FMNhq) [2]: capable of oxidizing FMNhq to regenerate the initial FMNox spectrum
fold increase in t1/2 [3]: 2.1

NCCc1ccc(O)c(F)c1 [F-tyramine]
inhibition of trypsin [4]: inhibited trypsin
Kd [1, 14]: 730 ± 140 µM
two-electron potential of IYD [11]: −225 mV
formation of FMNsq during reductive titration [11]: not detected
protection of IYD against trypsin [3]: protected IYD against trypsin

NC(=O)[C@@H](N)Cc1ccc(O)c([N+](=O)[O-])c1 [O2N-tyrosinamide]
inhibition of trypsin [4]: not the consequence of a general inhibition of trypsin
Kd [1, 14]: 2.4 ± 0.1 µM
ability to oxidize reduced IYD (FMNhq) [2]: capable of oxidizing FMNhq to regenerate the initial FMNox spectrum
fold increase in t1/2 [3]: 3.0

NC(=O)C(N)Cc1ccc(O)c(I)c1 (stereo not shown) [I-tyrosinamide]
Kd [1, 14]: 7 ± 0.2 µM
decrease in kcat for dehalogenation relative to I-Tyr [10]: more than 30 fold
decrease in kcat/Km of dehalogenation relative to I-Tyr [10]: more than 900 fold
Km [10]: 2410 ± 410 µM
kcat (s^−1) × 10^−2 [10]: 1.7 ± 0.2 s^−1 × 10^−2
fold change in t1/2 [3]: 2.7

NCCc1ccc(O)c(I)c1 [I-tyramine]
Kd [1, 14]: 99 ± 10 µM
decrease in kcat for dehalogenation relative to I-Tyr [10]: more than 30 fold
decrease in kcat/Km of dehalogenation relative to I-Tyr [10]: more than 900 fold
Km [10]: 1470 ± 450 µM
kcat (s^−1) × 10^−2 [10]: 1.8 ± 0.3 s^−1 × 10^−2
fold change in t1/2 [3]: 2.7

O=C(O)[C@@H](O)Cc1ccc(O)c(I)c1 [I-HPLA, (S)-3-(4-hydroxy-3-iodophenyl)lactic acid]
Kd [1]: > 3000 µM

N[C@@H](Cc1ccc(O)c(F)c1)C(=O)O [F-Tyr, L-3-fluorotyrosine, reference compound]
Kd [1]: 97 ± 3 µM
decrease in affinity relative to I-Tyr ([1]; IYD with FMNox): more than 10 fold
formation of FMNsq during reductive titration [11]: consistent with the neutral form of FMNsq

N[C@H](Cc1ccc(O)c(I)c1)C(=O)O [D-I-Tyr, D-3-iodotyrosine]
inhibition of trypsin [4]: mild inhibitor of trypsin
Kd [1]: 270 ± 15 µM
protection of variant from trypsin [5]: over a twofold protection
Kd [6]: 200 ± 30 µM
catalytic dehalogenation [9]: No catalytic dehalogenation could be detected
fold change in t1/2 [3]: 0.62

NC(=O)[C@@H](N)Cc1ccc(O)c(F)c1 [F-tyrosinamide]
Kd [1, 14]: 77 ± 3 µM
two-electron potential of IYD [11]: −236 mV
formation of FMNsq during reductive titration [11]: not detected
protection of IYD against trypsin [3]: protected IYD against trypsin

B1: IYD from Haliscomenobacter hydrossis (Haliscomenobacter hydrossis DSM 1100) (protein)
chain: T1 sequence (F4KU78 1-222)
Km (Catalytic deiodination [12]): 7900 ± 4000 µM
kcat (Catalytic deiodination [12]): 0.027 ± 0.01 s⁻¹
kcat/Km (Catalytic deiodination [12]): 3.4 ± 1 M⁻¹ s⁻¹
Km (Catalytic deiodination [13]): 270 ± 30 µM
kcat (Catalytic deiodination [13]): 0.013 ± 0.001 s⁻¹
kcat/Km (Catalytic deiodination [13]): 47 ± 5 M⁻¹ s⁻¹
